Like-named read-outs stand apart in the source and are kept apart here.
Key:
[1] = target: T1, αIIbβ3 headpiece (Homo sapiens, UniProt P05106+P08514); test: Size-exclusion chromatography; format: biochemical; conditions: 10 μM drug; for effect on αIIbβ3 headpiece conformation in gel filtration: Mg2+ and Mn2+ buffers
In short: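 Superdex 200 column equilibrated with 10 µM test compound in HEPES-buffered saline containing either 1 mM Mg2+/1 mM Ca2+ or 2 mM Mn2+/0.2 mM Ca2+. αIIbβ3 headpiece (30 µg) pre-incubated 30 min at RT with 60 µM compound in matching buffer, then chromatographed. Hydrodynamic radius taken from elution. Two runs, or one, per compound; controls ≥3.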

[2] = target: T1, αIIbβ3 headpiece; conditions: for conformational state of headpiece molecules in the crystal lattice: state 1 closed, state 8 open
In short: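 Closed αIIbβ3 headpiece–10E5 Fab crystals stabilised in 15% PEG 8000, 0.2 M ammonium sulfate, 0.1 M Tris-HCl pH 8.9, with glycerol raised in 5% steps to 15%. Compound (0.1-1 mM) added in the final 20% glycerol cryo step, with 1 mM MgCl2/1 mM CaCl2 or 2 mM MnCl2/0.2 mM CaCl2. Soaked 4 h, plunge-frozen in liquid N2. Synchrotron diffraction data collected, then structure refinement.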

[3] = target: αIIbβ3 WT (Homo sapiens, UniProt P05106+P08514); test: MBC319.4 Fab LIBS epitope exposure on αIIbβ3 WT transfectants; format: cell-based; conditions: inhibitors at 100x Kd
In short: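 Cells transiently transfected with αIIbβ3 received valproic acid (3 mM final) and glucose (0.4%) at 24 h, and were washed at 48 h in EDTA-containing then plain L-15/0.1% BSA. Cells were incubated with 20 nM Alexa647-MBC319.4 Fab plus inhibitor (Kd from FITC-echistatin competition on WT transfectants) in L15/0.1% BSA, 22°C for 2 h. Read-out was unwashed flow cytometry.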

[4] = target: αIIbβ3 on washed human platelets (Homo sapiens, UniProt P05106+P08514); test: Platelets LIBS exposure assay; format: cell-based
In short: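 Blood from drug-free healthy donors was taken into acid-citrate-dextrose. PRP was spun (140xg, 12 min), given PGE1 at 50 ng/ml, pelleted, washed in citrate-dextrose buffer pH 6.5 and resuspended in Tyrode's pH 7.4 with 1% BSA and 1 mM Ca²⁺/Mg²⁺. […] Read-out was unwashed flow cytometry MFI, over three days with two donors.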

[5] = tested on: clot retraction in human PRP; test: Clot retraction in platelet-rich plasma; format: cell-based; conditions: thrombin
In short: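 Citrated human PRP pre-incubated 20 min at RT with test compound or buffer (in Tyrode's buffer + 1% BSA) at several concentrations. Glass-tube clot retraction started with thrombin (7.5 U/ml stock) at 37°C and imaged every 15 min. Retraction = 1 − (clot area/whole reaction area). IC50 at 30 and 90 min from a three-parameter inhibitor-response fit. Three runs, PRP from three donors.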

[6] = target: αIIbβ3_N305T (Homo sapiens, UniProt P05106+P08514, N331T); test: MBC319.4 Fab LIBS epitope exposure on αIIbβ3_N305T transfectants; format: cell-based; conditions: αIIbβ3 N305T transfectants, inhibitors at 100x Kd
In short: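 αIIbβ3_N305T transfectants of α5/αV-knockout Expi293F cells, harvested 48 h post-transfection and EDTA-washed. Incubated with 20 nM Alexa647-labelled MBC319.4 Fab and test compound in L-15 with 0.1% BSA, equilibrated 2 h at 22°C. Fab binding read by flow cytometry without washing, as MFI.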

[7] = tested on: αIIbβ3 on platelets; conditions: cited from earlier work; for LIBS epitopes on platelets in platelet-rich plasma: ref Baba et al., Murphy et al.
[8] = after activation with thrombin 0.5 U/ml

Row | Compound | effect on structure of closed αIIbβ3 headpiece in crystals ([2]; soaked in Mn2+) | LIBS epitope exposure (integrin extension) on washed platelets ([4]; absence of thrombin) | effect on structure of closed αIIbβ3 headpiece in crystals ([2]; soaked in Mg2+) | inhibition of clot retraction [5] | LIBS epitope exposure (integrin extension) on washed platelets [4, 8] | effect on αIIbβ3 headpiece opening in gel filtration ([1]; 2 mM Mn2+/0.2 mM Ca2+) | effect on αIIbβ3 headpiece opening in gel filtration ([1]; 1 mM Mg2+/1 mM Ca2+) | further results
1 | N=C(N)c1ccc(N2C[C@H](CN3CCN(CCC(=O)O)CC3)OC2=O)cc1 [gantofiban analog, (S)-3-(4-((3-(4-carbamimidoylphenyl)-2-oxooxazolidin-5-yl)methyl)piperazin-1-yl)propanoic acid] | induced movement of the β1-α1 loop and Ser-123 sidechain oxygen into the position of water 1 |  |  |  |  |  |  | effect on αIIbβ3 headpiece conformation in gel filtration [1]: does in both Mg^2+ and Mn^2+
2 | eptifibatide |  | Stronger extension | Ser-123 displaced water 1 to coordinate directly to the MIDAS metal ion |  |  |  |  | LIBS (MBC319.4) epitope exposure [3]: strongly induced LIBS exposure
3 | N=C(N)c1ccc(C2=NOC(CN3CCN(CC(=O)O)CC3)C2)cc1 (stereo not shown) [BMS4–1, 3-(4-((3-(4-carbamimidoylphenyl)-4,5-dihydroisoxazol-5-yl)methyl)piperazin-1-yl)acetic acid] | remained in the closed state |  |  | effective | decreased |  |  | effect on αIIbβ3 headpiece conformation in gel filtration [1]: closure stabilizing; LIBS (MBC319.4) epitope exposure [6]: significantly suppressed LIBS induction
4 | N=C(N)c1ccc(C2=NOC(CN3CCC(CC(=O)O)CC3)C2)cc1 (stereo not shown) [BMS4–2, 2-(1-((3-(4-carbamimidoylphenyl)-4,5-dihydroisoxazol-5-yl)methyl)piperidin-4-yl)acetic acid] |  |  |  | effective | showing significant induction except for BMS4–2 (p=0.06) | stabilized headpiece opening |  | Ser-123 sidechain oxygen - MIDAS Mn2+ ion distance ([2]; soaked in Mn2+): 3.7±0.1 Å; conformational state of headpiece molecules in the crystal lattice ([2]; soaked in Mn2+): state 2
5 | CN1Cc2cc(C(=O)N3CCC(C4CCNCC4)CC3)ccc2N[C@@H](CC(=O)O)C1=O [lotrafiban, (S)-2-(7-([4,4’-bipiperidine]-1-carbonyl)-4-methyl-3-oxo-2,3,4,5-tetrahydro-1H-benzo[e][1,4]diazepin-2-yl)acetic acid] |  | Stronger extension | Ser-123 displaced water 1 to coordinate directly to the MIDAS metal ion |  |  |  | caused the headpiece to elute earlier in gel filtration | hydrodynamic radius of αIIbβ3 headpiece ([1]; 2 mM Mn2+/0.2 mM Ca2+): ~ 5.36 nm; LIBS (MBC319.4) epitope exposure [3]: strongly induced LIBS exposure
6 | Cl.Cl.Cl.N=C(N)c1ccc(N2CCN(C3CCN(CC(=O)O)CC3)CC2)cc1 [GR144053] |  |  |  |  | decreased |  |  | effect on αIIbβ3 headpiece conformation in gel filtration [1]: closing; LIBS (MBC319.4) epitope exposure [6]: significantly suppressed LIBS induction; conformational state of headpiece molecules in the crystal lattice ([2]; soaked in Mn2+): state 1
7 | [H]/N=C(/N)c1ccc(C(=O)N[C@@H](Cc2ccc(O)cc2)C(=O)N2CCC(OCC(=O)O)CC2)cc1 [lamifiban] | induced a 2 Å movement in the β1-α1 loop at the Cα atom of Ser-123 toward ligand | modestly but significantly induced integrin extension | did not cause any conformational change |  |  | induced headpiece opening as completely as tirofiban | did not cause headpiece opening | LIBS epitopes on platelets in platelet-rich plasma ([7]; 2001, 1998): not to induce LIBS epitopes; exposure of LIBS epitopes on αIIbβ3 on platelets ([7]; ref Murphy et al., 1998): did not induce exposure of LIBS epitopes
8 | CCOC(=O)COC1CCN(C(=O)[C@H](C)NC(=O)c2ccc(C(=N)NO)cc2)CC1 [sibrafiban] | induced a 2 Å movement in the β1-α1 loop at the Cα atom of Ser-123 toward ligand | modestly but significantly induced integrin extension | did not cause any conformational change | effective |  | induced headpiece opening as completely as tirofiban | did not cause headpiece opening | LIBS epitopes on platelets in platelet-rich plasma ([7]; 2001, 1998): not to induce LIBS epitopes
9 | N=C(N)c1ccc(C(=O)N[C@@H](Cc2ccc([N+](=O)[O-])cc2)C(=O)N2CCc3nn(CC(=O)O)cc3C2)cc1 [UR-2922] | no structural perturbation |  | no structural perturbation | effective | decreased | shifted the headpiece to a smaller hydrodynamic radius than the control | neither UR-2922 nor BMS4 increased the hydrodynamic radius | LIBS epitopes on platelets ([7]; Mg2+ ref Baba et al., 2001): not to induce LIBS epitopes; LIBS (MBC319.4) epitope exposure [6]: significantly suppressed LIBS induction
10 | fibrinogen γ C-terminal dodecapeptide: fibrinogen γ C-terminal dodecapeptide HHLGGAKQAGDV |  |  |  |  |  |  |  | LIBS (MBC319.4) epitope exposure [3]: Weaker but significant induction
11 | CN1CCN(C(=N)c2ccc(C3=NOC(CN4CCN(CC(=O)O)CC4)C3)cc2)CC1 (stereo not shown) [BMS4, 2-(4-((3-(4-(imino(4-methylpiperazin-1-yl)methyl)phenyl)-4,5-dihydroisoxazol-5-yl)methyl)piperazin-1-yl)acetic acid] | no structural perturbation |  | no structural perturbation |  | decreased | shifted the headpiece to a smaller hydrodynamic radius than the control | neither UR-2922 nor BMS4 increased the hydrodynamic radius | LIBS on platelets ([7]; Mg2+ ref Breth et al., 2005): not to induce LIBS; LIBS (MBC319.4) epitope exposure [6]: significantly suppressed LIBS induction
12 | O=C(O)CN1CCN(CC2CC(C3CCNCC3)=NO2)CC1 (stereo not shown) [BMS4–3, 2-(4-((3-(piperidin-4-yl)-4,5-dihydroisoxazol-5-yl)methyl)piperazin-1-yl)acetic acid] | remained in the closed state |  |  |  |  |  |  | effect on αIIbβ3 headpiece conformation in gel filtration [1]: closure stabilizing
13 | N=C(N)c1ccc(-c2ccc(OC[C@@H]3C[C@@H](CC(=O)O)C(=O)N3)cc2)cc1 [fradafiban, 2-((3S,5S)-5-(((4’-carbamimidoyl-[1,1’-biphenyl]-4-yl)oxy)methyl)-2-oxopyrrolidin-3-yl)acetic acid] | induced a 2 Å movement in the β1-α1 loop at the Cα atom of Ser-123 toward ligand | modestly but significantly induced integrin extension | did not cause any conformational change |  |  | induced headpiece opening as completely as tirofiban | did not cause headpiece opening | 
14 | (2S)-2-((butoxycarbonyl)amino)-3-(2-(3-(4-carbamimidoylphenyl)-4,5-dihydroisoxazol-5-yl)acetamido)propanoic acid [roxifiban] | Ser-123 displaced water 1 to coordinate directly to the MIDAS metal ion | Stronger extension |  | effective |  |  | caused the headpiece to elute earlier in gel filtration | hydrodynamic radius of αIIbβ3 headpiece ([1]; 2 mM Mn2+/0.2 mM Ca2+): ~ 5.36 nm; LIBS (MBC319.4) epitope exposure [3]: Weaker but significant induction
